This note sets out measurements from ChEMBL document CHEMBL4190330, “Discovery of Potent and Selective A2A Antagonists with Efficacy in Animal Models of Parkinson's Disease and Depression” (ACS Med Chem Lett, 2017).

In one series the target is hERG (Homo sapiens, UniProt Q12809). The series is described as follows: Inhibition of human ERG at 10 uM relative to control.
The target of a further series is Cytochrome P450 3A4 (Homo sapiens, UniProt P08684). The series is described as follows: Inhibition of CYP3A4 (unknown origin). The series is classed as ADME.
Sequence of Cytochrome P450 3A4 (P08684 whole entry): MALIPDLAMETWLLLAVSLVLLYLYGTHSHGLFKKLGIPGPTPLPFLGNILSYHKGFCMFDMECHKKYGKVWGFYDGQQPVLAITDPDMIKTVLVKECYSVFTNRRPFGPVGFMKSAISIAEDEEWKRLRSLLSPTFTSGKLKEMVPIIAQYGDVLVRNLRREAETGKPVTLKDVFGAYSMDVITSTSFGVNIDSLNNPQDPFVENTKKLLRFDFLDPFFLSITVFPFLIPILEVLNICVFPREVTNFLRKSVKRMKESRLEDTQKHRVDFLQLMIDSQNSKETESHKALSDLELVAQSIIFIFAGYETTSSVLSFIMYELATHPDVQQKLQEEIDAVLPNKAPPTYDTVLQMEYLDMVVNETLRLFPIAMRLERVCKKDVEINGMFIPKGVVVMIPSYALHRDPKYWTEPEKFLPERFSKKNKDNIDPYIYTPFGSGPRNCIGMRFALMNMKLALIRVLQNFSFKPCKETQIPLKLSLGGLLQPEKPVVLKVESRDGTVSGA
A short description of series [1]: Metabolic stability in human liver microsomes assessed as metabolic rate. The series is classed as ADME, microsome. The procedure, abridged:
(§1)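 Liver microsomes (mouse, rat, dog, human) at 0.125 mg/mL protein; metabolic rate expressed as nmol/min/mg.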

The target in series [2] is T1, Adenosine receptor A3 (Homo sapiens) (UniProt P0DMS8).
T1 sequence (whole entry): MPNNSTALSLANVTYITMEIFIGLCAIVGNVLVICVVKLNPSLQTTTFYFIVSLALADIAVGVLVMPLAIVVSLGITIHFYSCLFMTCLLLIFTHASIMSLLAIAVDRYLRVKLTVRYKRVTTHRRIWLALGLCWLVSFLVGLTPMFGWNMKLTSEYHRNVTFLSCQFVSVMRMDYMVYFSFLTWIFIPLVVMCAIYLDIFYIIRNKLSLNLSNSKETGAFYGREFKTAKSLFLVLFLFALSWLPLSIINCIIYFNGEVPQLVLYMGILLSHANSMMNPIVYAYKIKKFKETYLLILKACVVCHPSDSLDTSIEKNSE
Kind of series: Displacement of [3H]-HEMADO from human A3 receptor expressed in HEK293 cell membranes at 10 uM after 90 mins radioligand binding assay. The procedure, abridged: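 Membranes from HEK-293 cells overexpressing human A3 receptor; points in triplicate; highest concentration tested 10 µM.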

The nature of series [3]: Metabolic stability in dog liver microsomes assessed as metabolic rate. The series is classed as ADME, Canis lupus familiaris, microsome. The procedure, abridged:
as §1

Another series deals with Adenosine receptor A2a (Homo sapiens, UniProt P29274). Kind of series: Antagonist activity at human A2A receptor expressed in HEK293 cell membranes assessed as reduction in CGS-21680-induced cAMP level pretreated for 15 mins followed by CGS-21680 addition measured after 30 mins by HTRF assay. In kind it is functional, cell-based. The essentials:
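HTRF-based cAMP functional assay; each compound tested at 12 concentrations, every point in triplicate; Ki given as mean of two independent experiments (n=2).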

The species named for another series is Homo sapiens. Kind of series: Selectivity ratio of Ki for displacement of [3H]-MRS-1754 from human A2B receptor expressed in HEK293 cell membranes to Ki for displacement of [3H]ZM241385 from human A2A receptor expressed in HEK293 cell membranes. The essentials: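 Radioligand binding used membranes from HEK-293 cells overexpressing each human adenosine receptor isoform. Points were run in triplicate, and 8-concentration IC50 curves were plotted to give Ki. The selectivity value is the Ki at the off-target isoform divided by the Ki at hA2A.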

Series [4] is described as follows: Metabolic stability in rat liver microsomes assessed as metabolic rate. In kind it is ADME, microsome. The procedure, abridged: as §1
The test system of the next series is Rattus norvegicus. The series is described as follows: Anti-parkinson's activity in po dosed Wistar rat assessed as reversal of haloperidol-induced catalepsy measured after 1 to 4 hrs. The series is classed as functional, organism-based. The procedure, abridged: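 Haloperidol-induced catalepsy in rats; oral dosing; catalepsy scored at 1, 2 and 4 h; ED50 derived; mean ± SEM, n=6-7.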

The next series relates to HepG2. Kind of series: Cytotoxicity against human HepG2 cells after 24 hrs by MTT assay. The series is classed as cell-based. As to conditions: HepG2, 24 h.
In series [5] the target is T2, Adenosine receptor A2b (Homo sapiens) (UniProt P29275).
T2 sequence (whole entry): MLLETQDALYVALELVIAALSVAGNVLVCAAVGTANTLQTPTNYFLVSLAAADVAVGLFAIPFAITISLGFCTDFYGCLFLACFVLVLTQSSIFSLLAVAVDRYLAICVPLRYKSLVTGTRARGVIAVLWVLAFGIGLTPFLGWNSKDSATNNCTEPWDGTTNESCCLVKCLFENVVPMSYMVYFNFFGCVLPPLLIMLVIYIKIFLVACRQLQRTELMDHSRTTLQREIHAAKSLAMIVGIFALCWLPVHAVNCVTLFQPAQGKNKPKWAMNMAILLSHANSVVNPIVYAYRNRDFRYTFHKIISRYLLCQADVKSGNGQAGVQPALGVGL
The series is described as follows: Antagonist activity at human A2B receptor expressed in HEK293 cell membranes assessed as inhibition of NECA-induced cAMP level at 10 uM pretreated for 15 mins followed by NECA addition measured after 15 mins by HTRF assay. In kind it is functional, cell-based. The procedure, abridged: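 HTRF cAMP functional assay on the human receptor isoform, run in triplicate at 12 concentrations with a top concentration of 10 µM, in two independent experiments. Inhibition at 10 µM is recorded where no Ki could be derived.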

The nature of series [6]: AUC (0 to t) in Wistar rat at 3 mg/kg, iv by LC-MS/MS analysis. In kind it is ADME, organism-based. The settings on record: in vivo.
Series [7] can be described thus: Tmax in Wistar rat at 10 mg/kg, po administered via gavage by LC-MS/MS analysis. In kind it is ADME, organism-based. As to conditions: in vivo. The essentials: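 Male Wistar rats, n = 4; oral dose 10 mg/kg as suspension in 1% Tween 80 with 0.5% w/v NaCMC; values are means.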
In series [8] the target is T3, Nuclear receptor subfamily 1 group I member 2 (Homo sapiens, UniProt O75469).
T3 sequence (O75469 whole entry): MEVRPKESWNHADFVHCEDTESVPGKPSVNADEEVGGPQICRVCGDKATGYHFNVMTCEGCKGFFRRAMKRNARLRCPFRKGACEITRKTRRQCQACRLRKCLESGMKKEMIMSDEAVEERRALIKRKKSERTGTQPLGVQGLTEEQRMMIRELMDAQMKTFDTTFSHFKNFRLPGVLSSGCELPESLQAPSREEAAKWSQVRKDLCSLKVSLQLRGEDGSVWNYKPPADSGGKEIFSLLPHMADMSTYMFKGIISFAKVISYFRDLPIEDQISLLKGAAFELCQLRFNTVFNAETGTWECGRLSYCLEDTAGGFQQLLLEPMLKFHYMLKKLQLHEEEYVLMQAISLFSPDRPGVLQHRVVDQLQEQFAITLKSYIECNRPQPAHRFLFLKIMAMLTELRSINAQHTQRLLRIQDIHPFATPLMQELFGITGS
The series is described as follows: Transactivation of recombinant human PXR expressed in HepG2 cells after 42 hrs by dual luciferase reporter gene assay. In kind it is ADME, cell-based.

For the next series, the target named is Cytochrome P450 2C9 (Homo sapiens, UniProt P11712). Kind of series: Inhibition of CYP2C9 (unknown origin). In kind it is ADME.
Sequence of Cytochrome P450 2C9 (P11712 whole entry): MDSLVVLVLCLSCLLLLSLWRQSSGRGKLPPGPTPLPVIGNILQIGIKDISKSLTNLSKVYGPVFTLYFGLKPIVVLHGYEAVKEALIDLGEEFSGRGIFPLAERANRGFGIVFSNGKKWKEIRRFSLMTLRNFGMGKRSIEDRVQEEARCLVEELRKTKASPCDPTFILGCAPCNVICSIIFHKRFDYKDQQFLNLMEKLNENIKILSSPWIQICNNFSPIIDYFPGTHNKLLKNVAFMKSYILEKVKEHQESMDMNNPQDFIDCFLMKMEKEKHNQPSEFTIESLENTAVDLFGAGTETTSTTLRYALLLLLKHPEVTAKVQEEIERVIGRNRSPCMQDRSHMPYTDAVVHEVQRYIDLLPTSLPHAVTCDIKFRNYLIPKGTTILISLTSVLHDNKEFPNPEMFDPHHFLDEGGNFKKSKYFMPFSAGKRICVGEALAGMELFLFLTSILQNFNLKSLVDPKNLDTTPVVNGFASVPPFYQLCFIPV

Activity calls are given as the source filed them. No cut-off for these calls is given here.

Sequence of hERG (Q12809 whole entry): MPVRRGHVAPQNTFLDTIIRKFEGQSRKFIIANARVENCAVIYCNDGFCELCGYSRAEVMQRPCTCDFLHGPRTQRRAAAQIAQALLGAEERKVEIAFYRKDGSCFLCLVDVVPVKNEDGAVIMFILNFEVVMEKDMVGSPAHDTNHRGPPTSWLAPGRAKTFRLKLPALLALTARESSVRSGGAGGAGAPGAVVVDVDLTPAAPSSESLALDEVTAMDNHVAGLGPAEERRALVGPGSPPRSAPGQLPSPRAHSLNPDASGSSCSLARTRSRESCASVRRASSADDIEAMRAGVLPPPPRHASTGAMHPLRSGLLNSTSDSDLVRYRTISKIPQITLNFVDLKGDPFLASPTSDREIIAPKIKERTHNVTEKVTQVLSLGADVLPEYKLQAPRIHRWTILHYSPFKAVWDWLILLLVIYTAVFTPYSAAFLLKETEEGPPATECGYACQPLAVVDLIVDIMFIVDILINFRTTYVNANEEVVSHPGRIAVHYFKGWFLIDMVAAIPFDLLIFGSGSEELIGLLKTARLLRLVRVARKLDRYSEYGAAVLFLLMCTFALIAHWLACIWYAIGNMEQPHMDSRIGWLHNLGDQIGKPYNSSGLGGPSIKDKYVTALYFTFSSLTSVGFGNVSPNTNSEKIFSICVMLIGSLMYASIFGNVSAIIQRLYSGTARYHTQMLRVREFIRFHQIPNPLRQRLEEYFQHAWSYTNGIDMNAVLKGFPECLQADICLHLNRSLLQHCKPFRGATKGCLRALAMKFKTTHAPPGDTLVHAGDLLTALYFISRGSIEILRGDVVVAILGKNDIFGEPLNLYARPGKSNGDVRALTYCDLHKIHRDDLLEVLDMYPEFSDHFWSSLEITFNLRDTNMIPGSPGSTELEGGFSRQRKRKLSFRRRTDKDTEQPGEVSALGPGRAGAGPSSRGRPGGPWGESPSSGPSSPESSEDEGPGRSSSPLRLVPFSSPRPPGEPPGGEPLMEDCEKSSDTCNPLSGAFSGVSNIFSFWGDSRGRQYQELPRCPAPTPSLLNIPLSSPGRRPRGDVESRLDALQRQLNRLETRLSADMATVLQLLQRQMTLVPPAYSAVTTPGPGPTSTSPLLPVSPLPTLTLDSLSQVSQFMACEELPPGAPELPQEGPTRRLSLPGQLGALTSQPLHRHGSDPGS
Sequence of Adenosine receptor A2a (P29274 whole entry): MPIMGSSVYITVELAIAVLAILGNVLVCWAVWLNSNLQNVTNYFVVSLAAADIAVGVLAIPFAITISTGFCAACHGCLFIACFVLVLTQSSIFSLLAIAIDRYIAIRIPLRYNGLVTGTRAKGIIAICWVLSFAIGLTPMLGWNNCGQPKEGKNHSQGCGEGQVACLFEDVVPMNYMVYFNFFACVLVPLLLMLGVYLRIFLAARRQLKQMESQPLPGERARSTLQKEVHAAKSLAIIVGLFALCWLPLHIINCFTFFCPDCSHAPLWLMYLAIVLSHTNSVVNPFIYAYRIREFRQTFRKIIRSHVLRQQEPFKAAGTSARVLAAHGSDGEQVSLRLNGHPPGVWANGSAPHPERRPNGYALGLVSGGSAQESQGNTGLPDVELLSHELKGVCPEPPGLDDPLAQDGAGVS

At hERG, `COCCOc1ccc(N2CCN(CCn3c(=O)n(C)c4c3nc(N)n3nc(-c5nccs5)nc43)CC2)cc1F` yielded an inhibition at 10 µM of 38%. Besides, the IC50 against Cytochrome P450 3A4 is above 10 µM; in the series with HepG2, above 30 µM; against Cytochrome P450 2C9, above 10 µM. Further, the Drug metabolism was 0.14 nmol/min/mg in series [1], 0.04 nmol/min/mg in [3] and 0 nmol/min/mg in series [4]. Besides, the inhibition entry in [2] was “inactive”. Also, on Adenosine receptor A2a, the inhibition constant (Ki) was 0.4 nM. Also, the Ratio Ki in the series filed under Homo sapiens is above 3000. The Activity result in the series with Rattus norvegicus was “Dose-dependent effect”. The ED50 in the series with Rattus norvegicus turned out to be 4.49 mg/kg. Besides, in [5], the inhibition was below 50%. The AUC(0-t) in series [6] was found to be 3.6 µM·h. Moreover, in [7], the Tmax turned out to be 48 min. In addition, in series [8], the EC50 was above 60 µM.
